Measured values pooled from the literature.
Protocols differ between the studies behind these lines.
Target: Serine/threonine-protein kinase WNK3 (WNK3, Homo sapiens, UniProt Q9BYP7)

Compound	read-out	mode	method	tested at	endpoint	value
Cc1cc(NC(=O)c2cccc(S(F)(F)(F)(F)F)c2)cc(-n2ccn3nc(-c4cccnc4)cc23)c1	cell-free assay	–	competition with immobilised ligand	1 µM	remaining binding	100%
CCN(CC)CCNC(=O)c1c(C)[nH]c(/C=C2\C(=O)Nc3ccc(F)cc32)c1C	enzyme activity	inhibitor	–	10 µM	inhibition	7%
FC(F)(F)c1ccc2c(c1)nc(-c1cccnc1)n2C1CC1	cell-free assay	–	competition with immobilised ligand	1 µM	remaining binding	100%
CN1CC(Oc2cnc(C#N)cc2-c2ccn3nc(NC(=O)C4CC4)cc3c2)C1	enzyme activity	inhibitor	–	1 µM	inhibition	-5%
CCCOc1ccc([C@H]2[C@H](C(=O)O)[C@@H](c3ccc4c(c3)OCO4)CN2CC(=O)Nc2c(CC)cccc2CC)cc1	cell-free assay	–	competition with immobilised ligand	1 µM	remaining binding	90%
CC(C)(O)[C@H]1CC[C@H](Nc2ccc3ncc(-c4cccc(C(F)(F)F)c4)n3n2)CC1	enzyme activity	inhibitor	–	1 µM	remaining activity	90.7%
CCC(=N\O)/C(C)=C/c1ccc(F)cc1	cell-free assay	–	competition with immobilised ligand	1 µM	remaining binding	75%
COc1cc(Cl)c(C(=O)N[C@@H](CN[C@H]2CC[C@@H](N)CC2)Cc2ccc(C#N)cc2)cc1-c1ccc(CN[C@H](C)c2ccc(C)cc2)o1	enzyme activity	inhibitor	–	1 µM	remaining activity	99%
CC(C)(O)c1cncc(-c2nc3ccc(F)cc3n2C2CC2)c1	cell-free assay	–	competition with immobilised ligand	1 µM	remaining binding	100%
Cc1ccc(Nc2nccc(N(C)c3ccc4c(C)n(C)nc4c3)n2)cc1S(N)(=O)=O	enzyme activity	inhibitor	–	10 µM	inhibition	33%
O=C(Nc1cnn(-c2csc(C(=O)NC3COC3)c2)c1)Nc1ccccc1Cl	enzyme activity	inhibitor	–	5 µM	remaining activity	99.5%
O=C1Nc2ccc(Cl)cc2C1=Cc1cc(Cl)c(O)c(Cl)c1	cell-free assay	–	–	0.5 µM	remaining signal	90.7%
Nc1ncnc2occ(-c3ccc(NC(=O)Nc4cc(C(F)(F)F)ccc4F)cc3)c12	cell-free assay	inhibitor	–	20 µM	remaining signal	58%
O=C(Nc1cnn(-c2csc(C(=O)NC3COC3)c2)c1)Nc1c(F)cccc1Cl	enzyme activity	inhibitor	–	5 µM	remaining activity	91.8%
N#CCCc1ccc2c(c1)-c1[nH]c3ccc([N+](=O)[O-])cc3c1CC(=O)N2	cell-free assay	–	–	0.5 µM	remaining signal	96.5%
CC(C)(C)c1nc2c(s1)c1nc(N)ncc1c1ccc(NS(=O)(=O)c3c(F)cccc3F)c(F)c12	enzyme activity	inhibitor	radiometric	1 µM	remaining activity	91%
CNC(=O)c1cc(Oc2ccc(NC(=O)Nc3ccc(Cl)c(C(F)(F)F)c3)cc2)ccn1	enzyme activity	inhibitor	–	10 µM	inhibition	-4%
